From ChEMBL document CHEMBL1132994, “Synthesis and anticonvulsant and neurotoxic properties of substituted N-phenyl derivatives of the phthalimide pharmacophore” (J Med Chem, 2000) come the findings set out here.

Data set [1] concerns Mus musculus. As to the kind of experiment: Anticonvulsant activity in mice through seizures induced by maximal electroshock (MES) tests after ip administration at a concentration of 100 mg/kg after 30 min; Active. It counts as functional, organism-based. The arrangement: dose 100 mg/kg. In general terms: In the maximal electroshock model the usual endpoint is tonic extension of the hind limbs.

In data set [2] the test system is Mus musculus. Description: Anticonvulsant activity in mice through seizures induced by sc pentylenetetrazole (intraperitoneal administration at a concentration of 300 mg/kg after 4 hours; Inactive. It counts as functional, organism-based. More on the design: dose 300 mg/kg.
In data set [3] the test system is Mus musculus. Description: Neurotoxicity by rotarod test after intraperitoneal administration at a concentration of 300 mg/kg after 4 hours; Active. It counts as functional, organism-based. The arrangement: dose 300 mg/kg. (In general: The rotarod test checks motor coordination on a turning rod.)
Data set [4] concerns Mus musculus. Description: Anticonvulsant activity in mice through seizures induced by maximal electroshock (MES) tests after ip administration at a concentration of 300 mg/kg after 4 hours; Active. It counts as functional, organism-based. More on the design: dose 300 mg/kg.
Data set [5] relates to Mus musculus. As to the kind of experiment: Anticonvulsant activity in mice through seizures induced by subcutaneous pentylenetetrazole (scPTZ) tests after ip administration at a concentration of 300 mg/kg after 30 min; Inactive. The format is functional, organism-based. The arrangement: dose 300 mg/kg.
Data set [6] relates to Mus musculus. As to the kind of experiment: Neurotoxicity by rotarod test after intraperitoneal administration at a concentration of 300 mg/kg after 30 minutes; Active. It counts as functional, organism-based. More on the design: dose 300 mg/kg.
For data set [7], the system named is Mus musculus. Description: Anticonvulsant activity in mice through seizures induced by sc pentylenetetrazole (intraperitoneal administration at a concentration of 300 mg/kg after 30 min; Inactive. The format is functional, organism-based. The arrangement: dose 300 mg/kg.
The subject of data set [8] is Mus musculus. Description: Neurotoxicity by rotarod test after intraperitoneal administration at a concentration of 300 mg/kg after 30 minutes; Inactive. The format is functional, organism-based. More on the design: dose 300 mg/kg.
The subject of data set [9] is Mus musculus. Description: Anticonvulsant activity in mice through seizures induced by maximal electroshock (MES) tests after ip administration at a concentration of 100 mg/kg after 30 min; Inactive. It counts as functional, organism-based. More on the design: dose 100 mg/kg.
Data set [10] has as its system Mus musculus. As to the kind of experiment: Anticonvulsant activity in mice through seizures induced by maximal electroshock (MES) tests after ip administration at a concentration of 300 mg/kg after 4 hours; Inactive. The format is functional, organism-based. The arrangement: dose 300 mg/kg.
Data set [11] concerns Mus musculus. Description: Neurotoxicity determined by rotarod test after intraperitoneal administration at a concentration of 300 mg/kg after 4 hours; Inactive. It counts as functional, organism-based. The arrangement: dose 300 mg/kg.
For data set [12], the system named is Mus musculus. As to the kind of experiment: Anticonvulsant activity in mice through seizures induced by maximal electroshock (MES) tests after ip administration at a concentration of 100 mg/kg after 30 min; active. It counts as functional, organism-based. More on the design: dose 100 mg/kg.
A short description of data set [13]: dose eliciting minimal neurological toxicity in 50% of animals. It counts as organism-based. Particulars: rat, in vivo.
Data set [14] deals with Rattus norvegicus. Description: Anticonvulsant activity was measured in rats through seizures induced by maximal electroshock (MES) tests by oral administration of drug after 15 minutes. The format is functional. In short, it runs like this: (§1)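 Rats given a single oral dose of 30 or 50 mg/kg, depending on compound; MES protection scored at 15, 30, 60, 120 and 240 min. Activity graded by fraction of animals protected (0-25%, 25-50%, 50-75%, 75-100%); neurotoxicity monitored at the same time points.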

The subject of data set [15] is Rattus norvegicus. Description: Anticonvulsant activity was measured in rats through seizures induced by maximal electroshock (MES) tests by oral administration of drug after 4 hours. It counts as functional. An outline of the steps:
as §1

The test system of data set [16] is Rattus norvegicus. Description: Toxicity screening in rats dosed orally with the compound; No toxicity. Particulars: in vivo, po. It counts as organism-based.
The subject of data set [17] is Rattus norvegicus. Description: Effective dose required to assure anticonvulsant protection in 50% of rats dosed orally by MES test. It counts as functional. Particulars: po. In short, it runs like this:
(§2)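 Rats dosed orally; ED50 is the dose giving anticonvulsant protection in 50% of animals in the MES or scPtz test. TD50 is the minimal neurotoxic dose in 50% of animals. Time to peak effect was also determined.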

Data set [18] deals with Rattus norvegicus. As to the kind of experiment: Anticonvulsant activity was measured in rats through seizures induced by maximal electroshock (MES) tests by oral administration of drug after 2 hours. The format is functional. An outline of the steps:
as §1

Data set [19] relates to Rattus norvegicus. Description: Anticonvulsant activity was measured in rats through seizures induced by maximal electroshock (MES) tests by oral administration of drug after 1 hour. The format is functional. An outline of the steps: as §1
Data set [20] deals with Rattus norvegicus. As to the kind of experiment: Anticonvulsant activity was measured in rats through seizures induced by maximal electroshock (MES) tests by oral administration of drug after 30 minutes. It counts as functional. In short, it runs like this:
as §1

The test system of data set [21] is Rattus norvegicus. Description: Effective dose required to assure anticonvulsant protection in 50% of rats dosed orally by scPTZ test. The format is functional. Particulars: po. An outline of the steps: as §2
The subject of data set [22] is Mus musculus. Description: Anticonvulsant activity in mice through seizures induced by subcutaneous pentylenetetrazole (scPTZ) tests after ip administration at a concentration of 300 mg/kg after 4 hours; Inactive. It counts as functional, organism-based. More on the design: dose 300 mg/kg.
In data set [23] the test system is Mus musculus. As to the kind of experiment: Neurotoxicity by rotarod test after intraperitoneal administration at a concentration of 300 mg/kg after 30 minutes; active. It counts as functional, organism-based. More on the design: dose 300 mg/kg.
Data set [24] relates to Mus musculus. Description: Anticonvulsant activity in mice through seizures induced by subcutaneous pentylenetetrazole (scPTZ) tests after ip administration at a concentration of 300 mg/kg after 30 min; active. It counts as functional, organism-based. The arrangement: dose 300 mg/kg.

The source made the active and inactive calls. The calls are words filed in the database; no cut-off is given here.

As to `Cc1cc(N)ccc1N1C(=O)c2ccccc2C1=O`, the result in data set [1], in data set [3], in data set [4] and in [6] was Active. In addition, the result in data set [2] and in [5] was inactive.

Turning to `O=C1c2ccccc2C(=O)N1c1ccc([N+](=O)[O-])cc1`, the result in data set [7], in data set [8], in [9], in data set [2], in [10] and in [11] was inactive.

As for `Cc1c(N)cccc1N1C(=O)CCC1=O`, the outcome in data set [7], in data set [8], in [2], in data set [10] and in data set [11] was inactive. The outcome in [12] was Active.

Regarding `Cc1c(N)cccc1N1C(=O)c2ccccc2C1=O`, the TD50 in data set [13] is more than 400 mg/kg. Besides, the outcome in data set [1] and in data set [4] was Active. Also, the result in data set [8], in data set [2], in [5] and in data set [11] was inactive. Further, the Activity in animals in [14], in [15], in data set [18], in data set [19] and in [20] was 100% throughout. In [16], the Toxicity entry is reported as “No toxicity”. For the same compound, the ED50 in [17] was 8 mg/kg; in data set [21], more than 200 mg/kg.

`Cc1ccc(N)cc1N1C(=O)c2ccccc2C1=O`: the outcome in data set [7], in data set [8], in data set [10], in data set [22] and in data set [11] was inactive. The result in [1] was Active.

With `Cc1cccnc1N1C(=O)c2ccccc2C1=O`, the outcome in data set [23], in data set [12] and in data set [24] was Active. Further, the Activity in animals in data set [14] worked out at 25%; in [18], 50%; in data set [19], 50%; in data set [20], 50%. The Toxicity entry in [16] is “No toxicity”. For the same compound, the outcome in data set [2], in [10] and in data set [11] was inactive.

On to `Cc1cc([N+](=O)[O-])ccc1N1C(=O)c2ccccc2C1=O`, for which the outcome in data set [8], in [9], in [2], in [5] and in [11] was inactive. The result in data set [4] was Active.

Take `Cc1c(C(=O)O)cccc1N1C(=O)c2ccccc2C1=O`: the outcome in data set [8], in data set [9], in data set [10], in [5], in data set [22] and in data set [11] was inactive.

In the case of `Cc1c(N2C(=O)c3ccccc3C2=O)cccc1[N+](=O)[O-]`, the outcome in data set [7], in data set [8], in data set [9], in data set [2], in data set [10] and in [11] was inactive.

Broadly, the TD50 is the dose at which the toxic effect under study appears in half of the subjects. A high value points to harm only at a large dose. One may read the ED50 as the midpoint of the dose-response relation. A higher ED50 goes with a need for a large dose.
